Assay results published in ChEMBL document CHEMBL2434944, “Novel acetamidothiazole derivatives: synthesis and in vitro anticancer evaluation” (Eur J Med Chem, 2013).
pKi: −log10 of the molar value.

Columns and labels:
MDA-MB-231 = test: Growth inhibition of human MDA-MB-231 cells assessed as cell growth at 10^-5 M after 48 hrs by sulforhodamine B assay relative to control; assay type: functional; details: MDA-MB-231, 48 h, read-out: Activity
In short: (§1)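 NCI-60 single-dose screen at 10^-5 M. Cells grown in RPMI 1640 with 5% FBS and 2 mM L-glutamine, plated at 5,000–40,000 cells/well according to doubling time, and preincubated 24 h at 37°C, 5% CO2. Compound dissolved in DMSO and added. Exposure 48 h. Adherent cells fixed with cold TCA (10% final), suspension cells with 16% final TCA. Read-out is 0.4% SRB staining, dye solubilised in 10 mM Tris, absorbance at 515 nm. Percent growth is calculated against the time-zero plate and untreated control.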

MDA-MB-435 = test: Growth inhibition of human MDA-MB-435 cells assessed as cell growth at 10^-5 M after 48 hrs by sulforhodamine B assay relative to control; assay type: functional; details: MDA-MB-435, 48 h, read-out: Activity; in short: as §1
MOLT-4 = test: Growth inhibition of human MOLT4 cells assessed as cell growth at 10^-5 M after 48 hrs by sulforhodamine B assay relative to control; assay type: functional; details: MOLT-4, 48 h, read-out: Activity; in short: as §1
A498 = test: Growth inhibition of human A498 cells assessed as cell growth at 10^-5 M after 48 hrs by sulforhodamine B assay relative to control; assay type: functional; details: A498, 48 h, read-out: Activity; in short: as §1
LOX IMVI = test: Growth inhibition of human LOXIMVI cells assessed as cell growth at 10^-5 M after 48 hrs by sulforhodamine B assay relative to control; assay type: functional; details: read-out: Activity; in short: as §1
U-251 = test: Growth inhibition of human U251 cells assessed as cell growth at 10^-5 M after 48 hrs by sulforhodamine B assay relative to control; assay type: functional; details: U-251, 48 h, read-out: Activity
In short: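 NCI-60 single-dose screen, 10^-5 M final. Cells grown in RPMI 1640 with 5% FBS and 2 mM L-glutamine, seeded at 5,000–40,000 cells/well by doubling time. Preincubated 24 h at 37°C, 5% CO2. Compound in DMSO, diluted in medium with gentamicin, then 48 h exposure. Fixed with cold TCA, SRB stained, A515 read. Percent growth vs untreated control, time-zero plate corrected.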

Thymidylate synthase = Thymidylate synthase (Homo sapiens, UniProt P04818); test: Inhibition of human thymidylate synthase
SK-MEL-5 = test: Growth inhibition of human SK-MEL-5 cells assessed as cell growth at 10^-5 M after 48 hrs by sulforhodamine B assay relative to control; assay type: functional; details: SK-MEL-5, 48 h, read-out: Activity; in short: as §1
OVCAR-5 = test: Growth inhibition of human OVCAR5 cells assessed as cell growth at 10^-5 M after 48 hrs by sulforhodamine B assay relative to control; assay type: functional; details: OVCAR-5, 48 h, read-out: Activity; in short: as §1
[1] = biological target: T1, Leukotriene A-4 hydrolase (Homo sapiens, UniProt P09960); test: Inhibition of human leukotriene A-4 hydrolase
T1 sequence (P09960 whole entry): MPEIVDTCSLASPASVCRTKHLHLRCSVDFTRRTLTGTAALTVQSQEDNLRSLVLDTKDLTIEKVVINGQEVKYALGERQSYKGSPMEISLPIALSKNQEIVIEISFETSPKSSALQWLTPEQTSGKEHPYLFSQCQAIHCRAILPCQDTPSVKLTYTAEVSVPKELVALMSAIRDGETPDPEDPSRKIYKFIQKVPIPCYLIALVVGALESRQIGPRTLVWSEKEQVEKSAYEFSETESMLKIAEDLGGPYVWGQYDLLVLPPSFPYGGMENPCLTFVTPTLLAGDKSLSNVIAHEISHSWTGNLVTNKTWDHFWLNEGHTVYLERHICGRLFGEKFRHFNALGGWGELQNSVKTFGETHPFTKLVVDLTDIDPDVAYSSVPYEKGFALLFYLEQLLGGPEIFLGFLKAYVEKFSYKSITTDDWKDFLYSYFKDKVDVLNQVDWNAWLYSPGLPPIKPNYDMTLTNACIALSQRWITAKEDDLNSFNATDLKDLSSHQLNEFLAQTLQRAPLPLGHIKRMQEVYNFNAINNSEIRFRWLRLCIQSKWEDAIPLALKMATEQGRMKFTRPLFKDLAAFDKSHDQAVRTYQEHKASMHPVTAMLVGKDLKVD

Malme-3M = test: Growth inhibition of human MALME-3M cells assessed as cell growth at 10^-5 M after 48 hrs by sulforhodamine B assay relative to control; assay type: functional; details: read-out: Activity; in short: as §1
CAKI-1 = test: Growth inhibition of human CAKI-1 cells assessed as cell growth at 10^-5 M after 48 hrs by sulforhodamine B assay relative to control; assay type: functional; details: CAKI-1, 48 h, read-out: Activity; in short: as §1
KM12 = test: Growth inhibition of human KM12 cells assessed as cell growth at 10^-5 M after 48 hrs by sulforhodamine B assay relative to control; assay type: functional; details: KM12, 48 h, read-out: Activity; in short: as §1
NCI-H226 = test: Growth inhibition of human NCI-H226 cells assessed as cell growth at 10^-5 M after 48 hrs by sulforhodamine B assay relative to control; assay type: functional; details: NCI-H226, 48 h, read-out: Activity; in short: as §1
[2] = biological target: Epidermal growth factor receptor (Homo sapiens, UniProt P00533); test: Inhibition of human EGFR
NCI-H23 = test: Growth inhibition of human NCI-H23 cells assessed as cell growth at 10^-5 M after 48 hrs by sulforhodamine B assay relative to control; assay type: functional; details: NCI-H23, 48 h, read-out: Activity; in short: as §1
SK-MEL-2 = test: Growth inhibition of human SK-MEL-2 cells assessed as cell growth at 10^-5 M after 48 hrs by sulforhodamine B assay relative to control; assay type: functional; details: SK-MEL-2, 48 h, read-out: Activity; in short: as §1
NCI-H322M = test: Growth inhibition of human NCI-H322M cells assessed as cell growth at 10^-5 M after 48 hrs by sulforhodamine B assay relative to control; assay type: functional; details: read-out: Activity; in short: as §1
SN12C = test: Growth inhibition of human SN12C cells assessed as cell growth at 10^-5 M after 48 hrs by sulforhodamine B assay relative to control; assay type: functional; details: read-out: Activity; in short: as §1
HL-60(TB) = test: Growth inhibition of human HL-60(TB) cells assessed as cell growth at 10^-5 M after 48 hrs by sulforhodamine B assay relative to control; assay type: functional; details: HL-60, 48 h, read-out: Activity
In short: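 NCI-60 one-dose screen at 10^-5 M. Cells were grown in RPMI 1640 with 5% FBS and 2 mM L-glutamine and plated at 5,000–40,000 cells/well. They were preincubated 24 h at 37°C under 5% CO2, then exposed for 48 h. Suspension cells were fixed with 80% TCA (16% final) and stained with 0.4% SRB, read at 515 nm. Percent growth is versus untreated control, corrected for time-zero.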

SNB-75 = test: Growth inhibition of human SNB75 cells assessed as cell growth at 10^-5 M after 48 hrs by sulforhodamine B assay relative to control; assay type: functional; details: SNB-75, 48 h, read-out: Activity; in short: as §1
HCT-15 = test: Growth inhibition of human HCT15 cells assessed as cell growth at 10^-5 M after 48 hrs by sulforhodamine B assay relative to control; assay type: functional; details: HCT-15, 48 h, read-out: Activity; in short: as §1

Chain of Epidermal growth factor receptor (P00533 whole entry): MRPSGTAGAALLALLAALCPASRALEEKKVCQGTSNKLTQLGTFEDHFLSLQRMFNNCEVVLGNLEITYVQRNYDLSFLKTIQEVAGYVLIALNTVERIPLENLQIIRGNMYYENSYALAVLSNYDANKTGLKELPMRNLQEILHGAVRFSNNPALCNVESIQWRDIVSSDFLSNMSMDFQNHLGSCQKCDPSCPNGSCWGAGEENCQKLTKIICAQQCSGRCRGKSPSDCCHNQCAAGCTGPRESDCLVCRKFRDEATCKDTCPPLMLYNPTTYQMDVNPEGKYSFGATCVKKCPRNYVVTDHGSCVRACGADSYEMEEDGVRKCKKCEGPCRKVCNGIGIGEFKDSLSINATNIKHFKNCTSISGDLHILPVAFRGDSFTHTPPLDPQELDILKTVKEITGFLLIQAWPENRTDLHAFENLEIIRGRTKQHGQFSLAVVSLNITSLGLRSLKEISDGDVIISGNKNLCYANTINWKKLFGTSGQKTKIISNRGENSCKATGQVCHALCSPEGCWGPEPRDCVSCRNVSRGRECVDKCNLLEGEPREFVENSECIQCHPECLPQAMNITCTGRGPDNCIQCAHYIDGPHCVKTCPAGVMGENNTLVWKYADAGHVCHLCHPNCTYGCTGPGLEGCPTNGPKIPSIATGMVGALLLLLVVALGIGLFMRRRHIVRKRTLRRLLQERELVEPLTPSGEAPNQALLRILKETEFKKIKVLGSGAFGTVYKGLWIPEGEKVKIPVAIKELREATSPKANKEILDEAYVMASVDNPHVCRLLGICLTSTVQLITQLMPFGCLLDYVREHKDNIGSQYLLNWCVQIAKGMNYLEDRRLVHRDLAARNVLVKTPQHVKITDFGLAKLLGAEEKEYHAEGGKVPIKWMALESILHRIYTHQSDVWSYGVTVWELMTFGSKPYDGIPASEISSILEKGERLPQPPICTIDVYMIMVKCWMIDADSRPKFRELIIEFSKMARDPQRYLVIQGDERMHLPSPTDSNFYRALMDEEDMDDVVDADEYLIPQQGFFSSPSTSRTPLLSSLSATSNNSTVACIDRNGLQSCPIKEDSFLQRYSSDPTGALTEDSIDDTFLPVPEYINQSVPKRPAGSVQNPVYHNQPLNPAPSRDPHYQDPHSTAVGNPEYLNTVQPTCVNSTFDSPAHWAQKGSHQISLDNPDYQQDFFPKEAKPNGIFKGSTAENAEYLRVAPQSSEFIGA
Chain of Thymidylate synthase (P04818 whole entry): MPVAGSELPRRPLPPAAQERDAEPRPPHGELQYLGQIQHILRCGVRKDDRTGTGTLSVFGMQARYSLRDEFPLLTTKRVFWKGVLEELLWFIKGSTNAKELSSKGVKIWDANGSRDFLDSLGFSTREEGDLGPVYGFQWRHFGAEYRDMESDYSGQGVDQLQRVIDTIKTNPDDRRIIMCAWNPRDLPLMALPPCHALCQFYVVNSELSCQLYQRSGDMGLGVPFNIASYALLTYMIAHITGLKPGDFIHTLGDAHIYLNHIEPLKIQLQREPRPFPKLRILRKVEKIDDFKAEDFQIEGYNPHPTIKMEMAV

Row | SMILES | growth at 10 µM (MDA-MB-231) [%] | growth at 10 µM (MDA-MB-435) [%] | growth at 10 µM (MOLT-4) [%] | growth at 10 µM (A498) [%] | growth at 10 µM (LOX IMVI) [%] | growth at 10 µM (U-251) [%] | pKi (Thymidylate synthase) | growth at 10 µM (SK-MEL-5) [%] | growth at 10 µM (OVCAR-5) [%] | pKi [1] | growth at 10 µM (Malme-3M) [%] | growth at 10 µM (CAKI-1) [%] | growth at 10 µM (KM12) [%] | growth at 10 µM (NCI-H226) [%] | pKi [2] | growth at 10 µM (NCI-H23) [%] | growth at 10 µM (SK-MEL-2) [%] | growth at 10 µM (NCI-H322M) [%] | growth at 10 µM (SN12C) [%] | growth at 10 µM (HL-60(TB)) [%] | other results
1 | Cc1ccc(-c2csc(=N)n2CC(=O)N2CCN(c3ccccc3)CC2)cc1 | 78.8 | 92.2 | 94.5 | 92.6 | 96.8 | 95.3 | 5.25 | 88.2 | 110 | 5.37 | 118 | 70.4 | 104 | 97.2 | 5.53 | 101 | 117 | 99.7 | 85.2 | 127 | growth at 10 µM (SNB-75): 95.8%; growth at 10 µM (HCT-15): 104%
2 | N=c1scc(-c2ccc(Cl)cc2)n1CC(=O)N1CCN(c2ccccc2)CC1 | 114 | 92.2 | 87 | 84.9 | 103 | 89.6 | 5.29 | 91.9 | 93.8 | 7.03 | 107 | 93.3 | 108 | 92.2 | 5.24 | 98.3 | 79 | 99.8 | 99.8 | 89.8 | growth at 10 µM (SNB-75): 78.4%; growth at 10 µM (HCT-15): 96.8%
3 | N=c1scc(-c2ccccc2)n1CC(=O)N1CCN(c2ccccc2)CC1 | 95 | 96.5 | 99.6 | 87.2 | 90.7 | 91.2 | 5.87 | 94.8 | 94.1 | 6.19 | 94.2 | 87.5 | 104 | 93.7 | 5.33 | 91.7 | 104 | 92.6 | 101 | 99 | growth at 10 µM (SNB-75): 74.6%; growth at 10 µM (HCT-15): 97%
4 | CC(=O)N1CCN(C(=O)Cn2c(-c3ccc(C)cc3)csc2=N)CC1 | 75.3 | 80.6 | 73 | 80.6 | 85.5 | 85 | 5.44 | 92.1 | 122 | 5.79 | 121 | 81.5 | 99.4 | 96 | 5.22 | 95.7 | 113 | 108 | 87.4 | 108 | growth at 10 µM (SNB-75): 82.3%; growth at 10 µM (HCT-15): 90.6%
5 | CC(=O)N1CCN(C(=O)Cn2c(-c3ccc(Cl)cc3)csc2=N)CC1 | 111 | 85.3 | 77 | 67.7 | 93.8 | 85.9 | 4.95 | 86.4 | 101 | 6.22 | 133 | 82.8 | 95.2 | 96.3 | 5.07 | 96.9 | 95.7 | 90.4 | 88.6 | 98 | growth at 10 µM (SNB-75): 74.4%; growth at 10 µM (HCT-15): 86.5%
6 | Cc1ccc(-c2csc(=N)n2CC(=O)N2CCN(C)CC2)cc1 | 83.4 | 83.4 | 76.3 | 80.2 | 89.1 | 83.9 | 4.72 | 87.2 | 116 | 6.43 | 128 | 78 | 104 | 93.1 | 4.56 | 93.3 | 108 | 104 | 93.2 | 109 | growth at 10 µM (SNB-75): 73.5%; growth at 10 µM (HCT-15): 91.6%
7 | CC(=O)N1CCN(C(=O)Cn2c(-c3ccccc3)csc2=N)CC1 | 95.4 | 105 | 96.2 | 100 | 94.3 | 96.9 | 4.96 | 90.2 | 105 | 5.59 | 141 | 76.8 | 102 | 88.8 | 4.78 | 98.5 | 108 | 94.4 | 95.8 | 111 | growth at 10 µM (SNB-75): 67.7%; growth at 10 µM (HCT-15): 94.5%
8 | CN1CCN(C(=O)Cn2c(-c3ccc(Cl)cc3)csc2=N)CC1 | 103 | 92.2 | 75.1 | 80 | 96.8 | 91.2 | 6.47 | 100 | 96.4 | 6.76 | 99.6 | 85.9 | 98.7 | 95.9 | 4.81 | 100 | 102 | 95.9 | 92.8 | 102 | growth at 10 µM (SNB-75): 79.5%; growth at 10 µM (HCT-15): 93.1%
